# Source: PubChem BioAssay (several laboratories)
# SENP1 inh: SENP1 (human) catalytic domain inhibition; Q9P0U3; recombinant SENP1 catalytic domain, CyPet-SUMO1-YPet FRET cleavage; inhibition, % at 10 µM; hit rate 0.21% among 360,000; AID 624204;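 active = inhibition at least 30% at 10 µM, raw YFP signal under a set limit, fluorescence ratio 0.5 to 1.5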;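 note: 0% = enzyme with DMSO and 100% = no enzyme wells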
#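 Material – human SENP1 catalytic domain · Input – SENP1 enzyme, 20 pM final · Compound dosing – single concentration of 10 µM compound, 0.5% DMSO final · Timing – enzyme reaction for 50 min at room temperature, dark · Measured by – FRET fluorescence in CFP and YFP emission channels · Control set – no-enzyme wells low, DMSO-plus-enzyme wells high control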
# Myeloid diff 2: compounds promoting myeloid differentiation. hit rate 1% among 360,000. ER-HoxA9 myeloid progenitors, lysozyme-GFP differentiation, flow cytometry. calls only at 10 µM. AID 624256;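 active = normalized GFP-positive differentiation at or above the plate's own cutoff, the solvent-only control mean plus 3 SD; inconclusive = no clear call, values can overlap the other calls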;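 note: cells exposed to compound for four days before flow analysis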
# VLA-4 inh: inhibition in a human VLA-4 binding assay; P13612; VLA-4 expressing cells, ligand binding flow cytometry; inhibition, % (about 7 µM as worked out from the volumes in the protocol); hit rate 0.2% among 330,000; AID 2557; in the data active = inhibition above about 50%
# Platelet DG rel: platelet dense granule release activity; human platelet-rich plasma, SFLLRN dense granule ATP release, luminescence; inhibition, %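 (compounds screened at 7.5 µM in platelet-rich plasma)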; hit rate 0.22% among 300,000; AID 1663;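 active = mean replicate score, as percent of positive control, at or above 50; inconclusive = mean below 50 but at least one replicate at or above 50; inactive = mean and every replicate below 50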
# Numbers without * were called inactive; i = inactive; ? = inconclusive; . = no result shown; + = active, no number. Only some compounds are listed: those with a hit (about 1.5% of all), similar ones and a draw of the others.
SMILES,SENP1 inh,Myeloid diff 2,VLA-4 inh,Platelet DG rel
CC(NC(C)c1ccccc1Cl)C(=O)Nc1cccc(S(=O)(=O)N2CCCCC2)c1 (stereo not given),3,i,2,.
O=c1c2cc(O)c(O)cc2oc2cc(O)c(C3OC(CO)C(O)C(O)C3O)c(O)c12 (stereo not given),37*,i,24,1
CC(C)N1C[C@@]23C=C[C@@H](O2)C(C(=O)OCc2ccccc2)[C@H]3C1=O (stereo not given in full),-1,i,-2,56*
COc1ccc(OC)c(NC(=O)COC(=O)COc2ccc(Nc3ccccc3)cc2)c1,-3,i,0,.
Nc1nc(N)c2nc(-c3ccccc3)c(N)nc2n1,-202,+,-8,16
COc1ccc(C(=O)O/N=C(/C)c2cccs2)cc1,6,i,28,59*
O=C(Nc1ccccc1Cl)C1CCCN(c2ncnc3c2nc2n3CCCCC2)C1 (stereo not given),2,i,0,-30
Cn1c(=O)c2c(nc(NCc3ccco3)n2C)n(C)c1=O,-3,i,-5,0
CCc1ccc(OCC(=O)N/N=C(\C)c2ccc(O)cc2O)cc1,-6,+,3,4
CC(C)(C)OC(=O)C[C@H]1C/C=C\C[C@H](CC(=O)N[C@H](CO)Cc2ccccc2)C(=O)N[C@H](Cc2ccccc2)COC1=O,-1,i,-20,.
O=C(C(=O)N1CCOCC1)c1cn(CC(=O)N2CCCCC2)c2ccccc12,2,i,4,18
CC1(C)CC(=O)C(N=Nc2ccc(F)cc2)=C(O)C1,1,i,-2,0
O=C(O)c1ccccc1Nc1ccccc1C(=O)O,1,i,3,3
Cc1cc(Oc2ccc(N)cn2)ccc1Cl,-22,+,-11,4
CC(=O)Oc1ccc(N(C(C)=O)S(=O)(=O)c2ccc(C)cc2)c2ccccc12,0,+,-5,-7
Cc1ccc(NC(=O)CCC(=O)Nc2nnc(C3CCCCC3)s2)cc1,2,+,-9,-5
NNC(=O)c1cccc(COc2cccc(Br)c2)c1,3,i,1,19
COc1ccc(C(=O)NC2CCSc3ccccc32)cc1F (stereo not given),-2,i,7,4
Cn1ncc(Cl)c1C(=O)N1CCN(c2ccc(F)cc2)CC1,-1,i,8,5
CCOC(=O)CC(NS(=O)(=O)c1ccc2[nH]c(=O)sc2c1)c1ccc(C)cc1 (stereo not given),0,i,-8,8
CC(=O)NN1C(=O)/C(=C\c2ccc(O)cc2)SC1=S,55*,i,-8,11
O=C(Nc1ccc(F)c(F)c1)C1CCCN(S(=O)(=O)c2cccc3nonc23)C1 (stereo not given),-8,+,12,1
Cc1noc(/C=C/N(C)C)c1S(=O)(=O)N1CCCC(C(=O)Nc2ccccc2F)C1 (stereo not given),-1,+,2,-17
CCc1cccc(NC(=O)CCc2c(C)nn(-c3ccc(N4CCOCC4)nn3)c2C)c1,3,i,1,2
CCOC(=O)C1=C(O)c2ccccc2C(=O)/C1=C\c1ccc(C)cc1,-19,+,.,.
SMILES,SENP1 inh,Myeloid diff 2,VLA-4 inh,Platelet DG rel
CCOC(=O)C1CCN(c2ncnc3cc(OC)c(OC)cc23)CC1,0,i,8,58*
Cc1[nH]c2ccccc2c1C(=O)C(C)OC(=O)c1ccc(NC(=O)CC#N)cc1 (stereo not given),-14,+,-15,-2
CCOC(=O)C1(Cc2cccc(F)c2)CCN(Cc2nc(CC)[nH]c2C)CC1,-28,+,-16,-6
Cc1nn(C)c(C)c1N1C(=O)c2cccc3c(N)ccc(c23)C1=O,-27,+,-187,.
CC[N+]1=C(C)C(C)(C)c2cc(C)ccc21,-36,+,i,11
O=C(/C=C/c1cccc([N+](=O)[O-])c1)N1CCN(c2ccccc2F)CC1,2,i,-9,2
O=C(NCc1cccc(C(F)(F)F)c1)c1cccc2c1C(=O)c1ccc(N3CCC(Cc4ccccc4)CC3)cc1S2(=O)=O,-27,+,-409,.
CN(C)c1cccc(-c2cc(Nc3ccc(C(C)(C)C)cc3)ncn2)c1,-8,i,.,.
O=C1CSC(=Nc2ccccc2)N1,2,i,-6,-1
CCC(C)C(NC(=O)/C(=C\c1ccccc1)NC(=O)c1ccc(OC)cc1)C(=O)O (stereo not given),-10,i,-10,3
O=C1CC(NS(=O)(=O)c2cccnc2)CN1c1cccc(F)c1 (stereo not given),2,i,5,10
COC(=O)c1c(C)[nH]c(C(=O)/C=C/c2ccccc2)c1C,-17,+,-4,13
